From ChEMBL document CHEMBL1156640, “Cyclopeptides with anti-inflammatory activity from seeds of Annona montana” (J Nat Prod, 2008)
Active and inactive are the calls of the source. The calls are words filed in the database; no cut-off is given here. Peptide text beside a SMILES is read from it.

Legend:
KB = experiment: Cytotoxicity against human KB cells; assay type: functional, cell-based
HepG2 = experiment: Cytotoxicity against human HepG2 cells; assay type: functional, cell-based
Hep 3B2 = experiment: Cytotoxicity against human Hep3B cells; assay type: functional, cell-based
MDA-MB-231 = experiment: Cytotoxicity against human MDA-MB-231 cells; assay type: functional, cell-based
MCF7 = experiment: Cytotoxicity against human MCF7 cells; assay type: functional, cell-based
A549 = experiment: Cytotoxicity against human A549 cells; assay type: functional, cell-based
Ca9-22 = experiment: Cytotoxicity against human Ca9-22 cells; assay type: functional, cell-based
J774.A1 [1] = experiment: Antiinflammatory activity in mouse J774A.1 cells assessed as decrease in LPS-stimulated TNFalpha production at 30 ug/ml; assay type: functional; set-up: scale not given: the % may be the effect or the level left
How it was run: (§1)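 J774A.1 murine macrophages at 1 × 10⁶/mL in RPMI 1640 with 10% heat-inactivated FBS and 2 mM L-glutamine, 37 °C, 5% CO₂. Cells preincubated with cyclopeptide at 37 °C for 30 min, then stimulated with LPS (0.1 µg/mL) for a further 6 h. TNF-α and IL-6 in culture medium measured by ELISA. DMSO-treated cells served as controls.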

J774.A1 [2] = experiment: Antiinflammatory activity in mouse J774A.1 cells assessed as decrease in LPS-stimulated IL6 production at 30 ug/ml; assay type: functional; set-up: scale not given: the % may be the effect or the level left; how it was run: as §1
J774.A1 [3] = experiment: Antiinflammatory activity in mouse J774A.1 cells assessed as decrease in LPS-stimulated TNFalpha production at 1 ug/ml; assay type: functional, cell-based; how it was run: as §1
J774.A1 [4] = experiment: Antiinflammatory activity in mouse J774A.1 cells assessed as decrease in LPS-stimulated TNFalpha production at 3 ug/ml; assay type: functional, cell-based; how it was run: as §1
J774.A1 [5] = experiment: Antiinflammatory activity in mouse J774A.1 cells assessed as decrease in LPS-stimulated IL6 production at 3 ug/ml; assay type: functional, cell-based; how it was run: as §1
J774.A1 [6] = experiment: Antiinflammatory activity in mouse J774A.1 cells assessed as decrease in pam3Cys-stimulated TNFalpha production at 1 ug/ml; assay type: functional, cell-based
How it was run: (§2)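 J774A.1 murine macrophages at 1 × 10⁶/mL in RPMI 1640 with 10% heat-inactivated FBS and 2 mM L-glutamine, 37 °C, 5% CO₂. Cells pretreated with cyclopeptide for 30 min, then stimulated with the TLR2 ligand Pam3Cys for an additional 6 h. TNF-α or IL-6 in culture medium determined by ELISA.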

J774.A1 [7] = experiment: Antiinflammatory activity in mouse J774A.1 cells assessed as decrease in pam3Cys-stimulated IL6 production at 3 ug/ml; assay type: functional, cell-based; how it was run: as §2
J774.A1 [8] = experiment: Antiinflammatory activity in mouse J774A.1 cells assessed as decrease in pam3Cys-stimulated TNFalpha production at 3 ug/ml; assay type: functional; how it was run: as §2
J774.A1 [9] = experiment: Antiinflammatory activity in mouse J774A.1 cells assessed as decrease in LPS-stimulated IL6 production at 3 ug/ml
J774.A1 [10] = experiment: Antiinflammatory activity in mouse J774A.1 cells assessed as decrease in pam3Cys-stimulated IL6 production at 3 ug/ml
J774.A1 [11] = experiment: Antiinflammatory activity in mouse J774A.1 cells assessed as decrease in LPS-stimulated IL6 production at 3 to 50 ug/ml; assay type: functional, cell-based; how it was run: as §1
J774.A1 [12] = experiment: Antiinflammatory activity in mouse J774A.1 cells assessed as decrease in LPS-stimulated TNFalpha production at 3 to 50 ug/ml; assay type: functional, cell-based; how it was run: as §1
J774.A1 [13] = experiment: Antiinflammatory activity in mouse J774A.1 cells assessed as decrease in pam3Cys-stimulated IL6 production at 3 to 50 ug/ml; assay type: functional, cell-based; how it was run: as §2
J774.A1 [14] = experiment: Antiinflammatory activity in mouse J774A.1 cells assessed as decrease in pam3Cys-stimulated TNFalpha production at 5 ug/ml; assay type: functional; how it was run: as §2
J774.A1 [15] = experiment: Antiinflammatory activity in mouse J774A.1 cells assessed as decrease in pam3Cys-stimulated TNFalpha production at 10 ug/ml; assay type: functional; how it was run: as §2
J774.A1 [16] = experiment: Antiinflammatory activity in mouse J774A.1 cells assessed as decrease in pam3Cys-stimulated TNFalpha production at 30 ug/ml; assay type: functional; how it was run: as §2
J774.A1 [17] = experiment: Antiinflammatory activity in mouse J774A.1 cells assessed as decrease in pam3Cys-stimulated TNFalpha production at 50 ug/ml; assay type: functional; how it was run: as §2
J774.A1 [18] = experiment: Antiinflammatory activity in mouse J774A.1 cells assessed as decrease in pam3Cys-stimulated IL6 production; assay type: functional, cell-based; how it was run: as §2

CC(C)[C@@H]1NC(=O)[C@H](Cc2ccccc2)NC(=O)CNC(=O)[C@@H]2CCCN2C(=O)[C@H](C)NC(=O)[C@H](CO)NC1=O [ANNUMURICATIN C] (cyclo(APGFVS))
IC50 (KB): 1000 nM | Activity (HepG2): inactive | Activity (Hep 3B2): inactive | Activity (MDA-MB-231): inactive | Activity (MCF7): inactive | Activity (A549): inactive | Activity (Ca9-22): inactive | Activity (J774.A1 [1]): 50% | Activity (J774.A1 [2]): 50%

CC(C)C[C@@H]1NC(=O)CNC(=O)[C@@H]2CCCN2C(=O)[C@H]([C@@H](C)O)NC(=O)[C@H](Cc2c[nH]c3ccccc23)NC(=O)[C@H](C)NC(=O)[C@H](CC(N)=O)NC1=O [CYCLOMONTANIN A] (cyclo(AWTPGLN))
Activity (J774.A1 [1]): 50% | Activity (J774.A1 [2]): 50% | Activity (J774.A1 [3]): Active | Activity (J774.A1 [4]): Active | Activity (J774.A1 [5]): Active | Activity (J774.A1 [6]): Active | Activity (J774.A1 [7]): Active | Activity (J774.A1 [8]; 1 ug/ml, in the assay text read “at 1 ug/ml” for “at 3 ug/ml”): Active | Activity (J774.A1 [9]): Active | Activity (J774.A1 [10]): Active

CC(C)[C@@H]1NC(=O)[C@H](Cc2c[nH]cn2)NC(=O)[C@H](CC(N)=O)NC(=O)[C@H](Cc2ccccc2)NC(=O)[C@H]([C@@H](C)O)NC(=O)[C@@H]2CCCN2C(=O)[C@@H]2CCCN2C(=O)[C@H](Cc2ccccc2)NC(=O)[C@H](CC(N)=O)NC1=O [CYCLOMONTANIN C] (cyclo(FNHVNFPPT))
Activity (J774.A1 [1]): 50% | Activity (J774.A1 [2]): 50% | Activity (J774.A1 [11]): Active | Activity (J774.A1 [12]): Active | Activity (J774.A1 [13]): Active

CC(C)C[C@@H]1NC(=O)CNC(=O)[C@@H]2CCCN2C(=O)[C@H](CC(N)=O)NC(=O)[C@H](C)NC(=O)[C@H](Cc2ccc(O)cc2)NC(=O)[C@@H]2CCCN2C1=O [CYCLOMONTANIN D] (cyclo(ANPGLPY))
Activity (J774.A1 [1]): 50% | Activity (J774.A1 [2]): 50% | inhibition at 3 µg/mL (J774.A1 [8]): 20% | inhibition at 5 µg/mL (J774.A1 [14]): 50% | inhibition at 10 µg/mL (J774.A1 [15]): 60% | inhibition at 30 µg/mL (J774.A1 [16]): 85% | inhibition at 50 µg/mL (J774.A1 [17]): 90% | Activity (J774.A1 [18]): Dose-dependent effect
